From publication PMC6263152 (Journal of medicinal chemistry, 2018)

Key:
[1] = tested on: PC3 (PSMA−) cells; assay: FACS flow cytometry nonspecific binding control, PC3 cells
How it was run: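 PSMA− PC3 cells (luciferase/GFP-expressing) were incubated with 0.1–100 nM test compound for 1 h at 37 °C. Cell-bound fluorescence was read by flow cytometry in the Cy3 channel (488 nm, 22 mW excitation; 620/30 emission filter). Curves were fitted with a two-parameter exponential function. Flow experiments were run in duplicate.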

[2] = tested on: PC3-PIP (PSMA+) vs PC3 (PSMA−) cell containing myocutaneous tissue; assay: Ex vivo γ-scintillated biodistribution in mice bearing PC3 and PC3-PIP cells; design: species or system C57BL/6 mice; conditions: 2 h after iv injection, γ-scintillation of excised tissue
How it was run: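 Male C57BL/6 mice, 5–6 weeks old, 20–25 g (n = 6), were given 3 × 10^6 (18 mg) PC3 cells s.c. in the left flank and PC3-PIP cells in the right flank. After 15 min, radiotracer (100 μL, 80 μCi, 25 μM; 2.5 nmol) went i.v. via the tail vein. Mice were killed by cervical dislocation at 2 h. Organs and flank myocutaneous tissue were weighed and γ-counted as %ID per gram, mean ± SEM.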

[3] = Defluoridation stability; assay type: in vitro ADME
[4] = Optical properties in 1× PBS; assay type: physicochemical; conditions: pH 7.5
[5] = tested on: PC3-PIP (PSMA+) and PC3 (PSMA−) cell containing tissue; assay: PET/CT imaging in mice bearing PC3 and PC3-PIP cells; assay type: in vivo, C57BL/6 mice
How it was run: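 Male C57BL/6 mice received s.c. 3 × 10^6 (18 mg) PC3 cells in the left flank and PC3-PIP cells in the right flank (n = 6); mice without cells served as controls (n = 5). 15 min later, [18F]-labelled test compound (80 μCi, 2.5 nmol, 100 μL) was given i.v. by tail vein. A 10 min CT then a 15 min PET scan were acquired at 2 and 6 h, shown as maximum intensity projections.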

In the case of `CC1(C)C(/C=C/C=C2\N(CCCCCC(=O)NCCCC[C@H](NC(=O)N[C@H](CCC(=O)O)C(=O)O)C(=O)O)c3ccc(S(=O)(=O)O)cc3C2(C)C)=[N+](CCCCCC(=O)NCCCCn2cc(C[N+](C)(C)C[B-](F)(F)F)nn2)c2ccc(S(=O)(=O)O)cc21` [[^19F]-4, ((((1-(4-(6-(2-((E)-3-((Z)-1-(6-(((S)-5-Carboxy-5-(3-((R)-1,3-dicarboxypropyl)ureido)pentyl)amino)-6-oxohexyl)-3,3-dimethyl-5-sulfoindolin-2-ylidene)prop-1-en-1-yl)-3,3-dimethyl-5-sulfo-3H-indol-1-ium-1-yl)hexanamido)butyl)-1H-1,2,3-triazol-4-yl)methyl)dimethylammonio)methyl) Trifluoroborate], the “Nonspecific binding to PC3” value [1] is reported as “not observed”, the “Activity in PC3-PIP (PSMA+) vs PC3 (PSMA−) containing myocutaneous tissue” value [2] is reported as 175 fold and the Defluoridation ([3]; 7 days room temperature incubation with fetal bovine serum) is reported as “Less than 1%”. For the same molecule, the “Chemical decomposition (defluoridation)” value ([3]; physiological conditions) was “not observed”, the Extinction coefficient ([4]; 1 mM PBS) was 159 000 M^−1 cm^−1 and the “Quantum yield φ” value [4] was 0.06. For the same molecule, the “Liberation of [18F]-fluoride ion (defluoridation) in vivo” value [5] was “not observed”.
